Measured values collected from several papers.
Protocols differ between the studies behind these lines.
Read-out: cell growth or viability

SMILES | cell line | technique | concentration | time | setting | measurement | value
CC[C@H](C)[C@@H]([C@@H](CC(=O)N1CCC[C@H]1[C@H](OC)[C@@H](C)C(=O)N[C@H](C)[C@@H](O)c1ccccc1)OC)N(C)C(=O)[C@@H](NC(=O)[C@@H](NC)C(C)C)C(C)C | 4T1 | CCK-8 |  |  |  | IC50 | 0.294 nM
CC[C@H](C)[C@@H]([C@@H](CC(=O)N1CCC[C@H]1[C@H](OC)[C@@H](C)C(=O)N[C@H](C)[C@@H](O)c1ccccc1)OC)N(C)C(=O)[C@@H](NC(=O)[C@H](C(C)C)N(C)C(=O)OCc1ccc(NC(=O)[C@H](CCCNC(N)=O)NC(=O)[C@@H](NC(=O)CCOCCOCCOCCOCCC(=O)N[C@@H]2CSSC[C@H](C(=O)O)NC(=O)CNC(=O)[C@@H](CCCNC(=N)N)NC(=O)CNC(=O)[C@@H](C(C)C)NC(=O)CNC(=O)[C@@H](C)NC(=O)[C@@H](CCCNC(=N)N)NC2=O)C(C)C)cc1)C(C)C | 4T1 | resazurin |  | 24 h |  | IC50 | 500 nM
CN(C)c1ccc(C(=O)NCCCCCCC(=O)NO)cc1 | OCI-Ly1 | ATP luminescence | 0.5 µM | 5 days |  | viability | 62.3%
N.N.[Cl][Pt][Cl] | K562 | ATP luminescence | 10 µM | 72 h |  | inhibition | 97%
Cc1ncsc1-c1ccc([C@H](C)NC(=O)[C@@H]2C[C@@H](O)CN2C(=O)[C@@H](c2cc(N3CCC(CN4CCC(OC5CC(Oc6cc(N7C8CCC7CN(c7cc(-c9ccccc9O)nnc7N)C8)ccn6)C5)CC4)CC3)no2)C(C)C)cc1 (some centres unmarked) | VCaP | ATP luminescence |  | 7 days |  | IC50 | 4.3 nM
CC(=O)N[C@H]1[C@@H](O[C@@H]2O[C@H](C[C@@H](O)[C@H]3O[C@@H](n4ccc(=O)[nH]c4=O)[C@H](O)[C@@H]3O)[C@H](O)[C@H](O)[C@H]2NC(=O)/C=C/CCCCCCCCCC(C)C)O[C@H](CO)[C@@H](O)[C@@H]1O | MCF-10A | WST-1 |  |  |  | IC50 | 250 nM
N.N.[Cl][Pt][Cl] | MCF-10A | MTT |  | 48 h | dark | IC50 | 34600 nM
Cc1ccc(NC(=O)c2ccc(CN3CCN(C)CC3)cc2)cc1Nc1nccc(-c2cccnc2)n1 | K562 | MTT | 0.2 µM |  |  | viability | 41.6%
